Shown are actives, neighbours in structure and some others; about 2.1% of the full set was active somewhere.
MT stabilize HCS = microtubule stabilization, imaging screen; HeLa tubulin immunostaining HCS, 24 h; share of cells brighter than vehicle mean+2SD; actives 0.83% (n = 200,000); AID 2205; % tubulin-high responders, % at 10 µM;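 active means plate Z-score above 3 for both tubulin-high and condensed-nucleus cell shares, with cell loss under 80%, at 10 µM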;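 further: anti alpha tubulin signal scored within the nucleus-defined area of each cell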
b-catenin transl = beta-catenin nuclear translocation modulation; HeLa beta-catenin nuclear translocation, immunofluorescence imaging; nuclear translocation activity, % at 5 µM; actives 0.3% (n = 190,000);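 active means nuclear translocation activity above 50% at 5 µM, with a well cell count of 50 or more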;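 further: per-cell ratio of nuclear to cytoplasmic median beta-catenin stain intensity; plate controls were DMSO negative control for no effect and GSK-3 inhibitor IX positive control for full effect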
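Technique: fluorescence imaging of beta-catenin antibody stain plus DAPI / Material: human HeLa cell line / Incubation: compound treatment 24 h, 37°C, 5% CO2 / Read-out basis: % activation of per-cell nuclear versus cytoplasmic median beta-catenin signal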
Hsp70 activator = transcriptional activators of Hsp70. HeLa Hsp70 promoter luciferase reporter, luminescence; scaled: vehicle 0, proteasome-inhibitor control 100%. actives 0.04% (n = 200,000). activation, % at 10 µM;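 active means activation above the mean across all tested compounds plus 3 SD, cutoff set per campaign, cut at about 5.5% in these data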;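 further: 100% = MG132 at 30 µM as the positive control and 0% = DMSO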
Dynein cargo inh = dynein cargo transport inhibition. 3617.4 mouse cells, GR-EGFP nuclear translocation imaging; test concentration mostly 20 µM; stimulated with dexamethasone, 1 µM; hits give low values. z-score, hits read low. actives 0.47% (n = 220,000). AID 1381;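 active means plate z-score of nuclear minus cytoplasmic receptor signal below a set negative limit, without overly bright fluorescence or cell loss, cut at about -3.5 in these data, passing the limit was not always enough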;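 further: z-score of nuclear minus cytoplasmic ring GR-EGFP intensity difference per well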
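Buffer or medium: tet-free medium with charcoal-stripped serum / Also added: dexamethasone agonist, 1.0 µM final, for 30 min / Timing: induction 48 h, compound 1 h, agonist 30 min / Measured by: high-content fluorescence imaging after fixation / Read-out: nuclear-to-cytoplasmic GR-EGFP distribution per well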
Autophagy mod = autophagy modulation, high-content screen; MEF GFP-LC3 puncta imaging; test concentration mostly 10 µM; calls only at 10 µM (by protocol); actives 0.98% (n = 190,000);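 active means percentage of spot-positive cells more than 3 SD above its plate mean, without a fluorescence outlier flag or 80% toxicity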;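 further: spot-positive cell cutoff set from DMSO-treated cells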
Numbers without * were called inactive; i = inactive; . = no result given; + = active, no number.

SMILES | MT stabilize HCS | b-catenin transl | Hsp70 activator | Dynein cargo inh | Autophagy mod
CN(CC(O)COc1ccc(OCC(O)CN(C)C2CCCCC2)cc1)C1CCCCC1 (stereo not drawn) | 2 | -4 | 0 | -0.34 | +
CC1CC2OC(=O)C3(C)CCCC(C)(C23)C1(O)CCc1ccoc1 (stereo not drawn) | . | 1 | . | -0.53 | .
C#CCOc1ccc(C2C3=C(COC3=O)Nc3cc4c(cc32)OCO4)cc1OC (stereo not drawn) | 2 | 61* | 0 | 0.57 | i
CN1CCN(CC(O)COc2ccc(C34CC5CC(CC(C5)C3)C4)cc2)CC1 (stereo not drawn) | 9 | 21 | 0 | 2.7 | i
OC(CNCc1ccc(Cl)cc1)(c1ccccc1)c1ccc(F)cc1 (stereo not drawn) | 2 | 3 | 0 | 0.12 | +
CCCC(=O)Nc1nc2ccc(S(=O)(=O)N3CCCCC3)cc2s1 | 5 | 7 | 0 | -0.41 | i
C=C(C)CSc1cc(C)nc2c(-c3ccccc3)c(C)nn12 | . | 1 | . | -0.46 | .
C=CCOc1c(Cl)cc(CNc2ccc(C)c(Cl)c2)cc1OC | 18* | 146* | 0 | 0.21 | i
CCn1cc(/C=N/NC(=O)c2cc3c(ccc4ccccc43)o2)c2ccccc21 | 41* | -2 | 0 | 1.9 | i
CCc1cccc(CC)c1N(COC)C(=O)Cn1ccccc1=N | 4 | -3 | 0 | 0.11 | +
COc1ccc(CCNC(=O)CSc2nc(C)nc3sccc23)cc1OC | . | -1 | . | 0.53 | .
CC1(C(=O)NCCN2CCOCC2)C=CCN1C(=O)c1ccccc1 (stereo not drawn) | 2 | -3 | 0 | 0.18 | +
CCCCOc1ccc(-c2cc(C(F)(F)F)c(C#N)c(SCC(=O)O)n2)cc1 | 2 | 1 | 0 | -1 | +
O=[N+]([O-])c1ccc2ccn(C3OCC(O)C(O)C3O)c2c1 (stereo not drawn) | 2 | 1 | 0 | -0.38 | i
COc1ccccc1Nc1nc(-c2ccc3c(c2)NC(=O)CO3)cs1 | 24* | 0 | 0 | -0.8 | i
CCN(c1cccc(C)c1)S(=O)(=O)c1ccc2c3c(cccc13)C(=O)N2 | 5 | -3 | 0 | 0.81 | i
Cc1cc(C)n(C(=O)c2c([N+](=O)[O-])c(C)nn2C)n1 | 2 | 0 | 0 | 0.45 | i
Cc1ccc(CSc2ncn(-c3ccccc3)n2)cc1 | 2 | -10 | 0 | -0.071 | i
Cc1c(-c2nc(N)nc(Nc3ccccc3)n2)oc2ccccc12 | 25* | -1 | 0 | -0.14 | i
NNc1nc2c(-c3ccc(F)cc3)nnn2c2ccccc12 | 5 | -2 | 0 | 0.71 | i
Cc1ccc(S(=O)(=O)Nc2cccc3ncccc23)cc1 | . | 0 | . | -0.0079 | .
COc1cccc(NC(=O)c2ccc(NCCCN3CC(C)CC(C)C3)c([N+](=O)[O-])c2)c1 (stereo not drawn) | 3 | 1 | 0 | 0.32 | +
Cc1c(C(=O)C(=O)N2c3ccccc3CC2C)c2ccccc2n1C (stereo not drawn) | 17* | 6 | 0 | -0.25 | i
Cc1ccc([N+](=O)[O-])cc1N=C(c1cccc(Br)c1)N1CCOCC1 | 2 | 5 | 0 | 0.71 | i
CCNC(=O)CON=C1c2ccccc2-c2ccccc21 | 2 | -3 | 0 | -0.053 | +
SMILES | MT stabilize HCS | b-catenin transl | Hsp70 activator | Dynein cargo inh | Autophagy mod
COc1ccccc1-c1cc(C(=O)N/N=C/c2cccs2)c2ccccc2n1 | 2 | . | -1 | -0.05 | i
Cn1c(=O)c(C(=O)CN2CC(=O)Nc3ccccc32)c(N)n(Cc2ccccc2)c1=O | 4 | -5 | 0 | -0.074 | i
Cc1cccc(OCCSc2nc(N)cc(N)n2)c1 | . | 1 | . | -0.42 | .
CC(=O)Nc1ncc(Cc2cc(Cl)ccc2Cl)s1 | 3 | 1 | 0 | 0.8 | +
O=Cc1cc2ccccc2nc1SCc1ccc(Cl)cc1 | 28* | 4 | 0 | -0.61 | i
Nc1c(C(=O)Nc2ccccc2)sc2nc3c(c(-c4ccco4)c12)CCC3 | 4 | -2 | 0 | 3.4 | i
c1cncc(-c2nc(NCCCN3CCOCC3)c3c4c(sc3n2)CCC4)c1 | 4 | 0 | 0 | 0.11 | +
O=c1c(/C=N/Nc2ccccc2)c(Sc2nnnn2-c2ccccc2)nc2ccccn12 | 3 | -1 | 0 | -2.2 | +
O=C(/C=C/c1c(F)cccc1Cl)NCc1ccco1 | 4 | -3 | 0 | 0.15 | i
CC(C)CCNC1=CC(=O)CC(c2ccccc2)C1 (stereo not drawn) | 13* | . | 0 | 0.7 | i
COc1ccc2[nH]c(=O)cc(C(=O)O)c2c1 | 3 | -1 | 0 | 1 | i
Cc1cc(NC(=S)NC(=O)c2ccccc2)ccc1-c1cc2ccccc2oc1=O | 15* | 0 | 0 | 0.17 | i
COc1ccc2[nH]c3c4c(ccc3c2c1)C(=O)C=CC4=O | . | 2 | . | -5.2* | .
C=C(C)COc1ccc(-c2[nH]ncc2Oc2ccccc2OC)c(O)c1 | 4 | 5 | 0 | 0.39 | i
Cc1nc2ccccn2c1-c1ccnn1S(=O)(=O)c1ccc(F)cc1 | . | 7 | . | 0.22 | .
CCN(CC)C(=O)C(=O)Nc1ccc(OC)c(Cl)c1 | 3 | -3 | 0 | -0.15 | i
CC(C)C(=O)c1cn(CC(=O)NCC2CCCO2)c2ccccc12 (stereo not drawn) | 4 | -4 | 0 | -0.15 | i
Cc1ccccc1-n1nnnc1SCC(=O)NCC1CCCO1 (stereo not drawn) | 8 | 2 | 0 | -0.88 | +
Cc1cccc(CSc2nnc(CCNC(=O)OC(C)(C)C)o2)c1 | . | 2 | . | 2.9 | .
COc1cc(C2C(C#N)=C(N)N(Nc3ccccc3)C3=C2C(=O)CC(C)(C)C3)ccc1OCc1ccccc1 (stereo not drawn) | 3 | 6 | 0 | -1 | i
COc1ccccc1NC(=O)N1CCC(c2nc3cc(C)c(C)cc3[nH]2)CC1 | 18* | 40 | 0 | -0.2 | +
Cc1ccc(C=Nc2ccccc2C(N)=O)s1 | 22* | 27 | 0 | -0.42 | i
CCOc1ccccc1N1CC(C(=O)Nc2ccc3c(c2)OCCO3)CC1=O (stereo not drawn) | 6 | 0 | 0 | 1 | +
CN(C)S(=O)(=O)c1cccc(-c2nnc(SCCNCCO)n2-c2ccc(F)cc2)c1 | 3 | -5 | 0 | 0.34 | i
COc1ccccc1NC(=O)Nc1nn(C)c2cccc(OC)c12 | . | -3 | . | 0.041 | .

Screening results as filed in PubChem.
